Publication PMC10925991 (Heliyon, 2024)

Legend:
[1] = system: RPE-1 human normal Retina pigmented epithelium cells; experiment: MTT anti-proliferative assay, RPE-1; assay type: cell-based; settings: RPE-1, 48 h, read-out: IC50 (μM) ± SD RPE-1
Summary of the method: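 RPE-1 cells were grown at 37 °C (5% CO₂, humidified) in RPMI-1640 with 10% heat-inactivated FBS and 100 U/mL penicillin/streptomycin. After 24 h, the medium was changed to serum-free, and serial dilutions of test compound in DMSO were added for 48 h. MTT solution (2.5 mg/mL) was then added for 4 h, formazan was dissolved in DMSO, and A590 was read. Triplicates were repeated on three days. % cytotoxicity = (1 − As/Ab) × 100, from which IC50 was derived.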

[2] = system: MCF-7 breast adenocarcinoma cells; experiment: MTT anti-proliferative assay, MCF-7; assay type: cell-based; settings: Homo sapiens, MCF7, 48 h, read-out: IC50 (μM) ± SD MCF-7

| IC50 [2] [µM] | SMILES | IC50 [1] [µM] |
| --- | --- | --- |
| 29.5 ± 1.5 | NNc1nc(NN)c2c(-c3ccc4ccccc4n3)cc(-c3ccccc3)nc2n1 [Compound 11, 2,4-dihydrazinyl-7-phenyl-5-(quinolin-2-yl) pyrido [2,3-d] pyrimidine] | 40.1 ± 1.6 |
| 45.5 ± 2.5 | O=c1[nH]c(=S)[nH]c2nc(-c3ccccc3)cc(-c3ccc4ccccc4n3)c12 [Compound 1, 7-phenyl-5-(quinolin-2-yl)-2-thioxo-2,3-dihydropyrido[2,3-d] pyrimidin-4(1H)-one] | 54.2 ± 2.3 |
| 40.1 ± 2.3 | CSc1nc(Cl)c2c(-c3ccc4ccccc4n3)cc(-c3ccccc3)nc2n1 [Compound 10, 4-chloro-2-(methylthio)-7-phenyl-5-(quinolin-2-yl) pyrido[2,3-d] pyrimidine] | 50.4 ± 1.8 |
| 35.4 ± 1.1 | O=C(O)c1ccccc1Nc1nc2nc(-c3ccccc3)cc(-c3ccc4ccccc4n3)c2c(=O)[nH]1 [Compound 8, 2-((4-oxo-7-phenyl-5-(quinolin-2-yl)-3,4-dihydropyrido[2,3-d]pyrimidin-2-yl)amino) benzoic acid] | 45.2 ± 1.5 |
| 27.1 ± 1.2 | O=C(O)c1ccccc1Nc1nc(Nc2ccccc2C(=O)O)c2c(-c3ccc4ccccc4n3)cc(-c3ccccc3)nc2n1 [Compound 15, 2,2'-((7-phenyl-5-(quinolin-2-yl)pyrido [2,3-d]pyrimidine-2,4-diyl)bis(azanediyl)) dibenzoic acid] | 38.2 ± 1.1 |
| 31 | CNC(=O)c1cc(Oc2ccc(NC(=O)Nc3ccc(Cl)c(C(F)(F)F)c3)cc2)ccn1 [Sorafenib, reference compound] |  |
| 136 | CS(=O)(=O)CCNCc1ccc(-c2ccc3ncnc(Nc4ccc(OCc5cccc(F)c5)c(Cl)c4)c3c2)o1 [lapatinib, reference compound] |  |
| 21.8 ± 2.2 | Clc1ccc(Nc2nc(Nc3ccc(Cl)cc3)c3c(-c4ccc5ccccc5n4)cc(-c4ccccc4)nc3n2)cc1 [Compound 13b, N^2, N^4-bis(4-chlorophenyl)-7-phenyl-5-(quinolin-2-yl) pyrido [2,3-d] pyrimidine-2,4-diamine] | 32.4 ± 1.7 |
| 43.2 ± 2.2 | CSc1nc2nc(-c3ccccc3)cc(-c3ccc4ccccc4n3)c2c(=O)[nH]1 [Compound 2, 2-(methylthio)-7-phenyl-5-(quinolin-2-yl) pyrido [2,3-d] pyrimidin-4(3H)-one] | 52.6 ± 1.9 |
| 23.9 ± 2.1 | c1ccc(Nc2nc(Nc3ccccc3)c3c(-c4ccc5ccccc5n4)cc(-c4ccccc4)nc3n2)cc1 [Compound 13a, N^2, N^4,7-triphenyl-5-(quinolin-2-yl) pyrido [2,3-d] pyrimidine-2,4-diamine] | 34.7 ± 1.3 |
| 37.8 ± 1.4 | CS(=O)(=O)c1nc2nc(-c3ccccc3)cc(-c3ccc4ccccc4n3)c2c(=O)[nH]1 [Compound 6, 2-(methylsulfonyl)-7-phenyl-5-(quinolin-2-yl) pyrido [2,3-d] pyrimidin-4(3H)-one] | 47.3 ± 1.7 |
| 22.5 ± 2.3 | COc1ccc(Nc2nc(Nc3ccc(OC)cc3)c3c(-c4ccc5ccccc5n4)cc(-c4ccccc4)nc3n2)cc1 [Compound 13c, N^2, N^4-bis(4-methoxyphenyl)-7-phenyl-5-(quinolin-2-yl) pyrido [2,3-d] pyrimidine-2,4-diamine] | 33.2 ± 1.4 |

More lines, now with the values behind:

| SMILES | IC50 [2] [µM] | IC50 [1] [µM] |
| --- | --- | --- |
| c1ccc(-c2cc(-c3ccc4ccccc4n3)c3c(N4CCOCC4)nc(N4CCOCC4)nc3n2)cc1 [Compound 14b, 4,4'-(7-phenyl-5-(quinolin-2-yl)pyrido [2,3-d]pyrimidine-2,4-diyl) dimorpholine] | 19.2 ± 1.5 | 29.3 ± 1.1 |
| c1ccc(-c2cc(-c3ccc4ccccc4n3)c3c(N4CCNCC4)nc(N4CCNCC4)nc3n2)cc1 [Compound 14a, 7-phenyl-2,4-di (piperazin-1-yl)-5-(quinolin-2-yl) pyrido [2,3-d] pyrimidine] | 18.7 ± 1.9 | 28.1 ± 1.6 |
| COc1cccc2c1C(=O)c1c(O)c3c(c(O)c1C2=O)C[C@@](O)(C(=O)CO)C[C@@H]3O[C@H]1C[C@H](N)[C@H](O)[C@H](C)O1 [Doxorubicin, reference compound] | 10.5 ± 2.2 | 30.1 ± 3.1 |
| O=c1c2c(-c3ccc4ccccc4n3)cc(-c3ccccc3)nc2nc2n(-c3ccccc3)nc(-c3ccccc3)n12 [Compound 5a, 1,3,8-triphenyl-6-(quinolin-2-yl) pyrido [2,3-d] [1,2,4] triazolo[4,3-a] pyrimidin-5(1H)-one] | 15.1 ± 2.3 | 26.4 ± 1.4 |
| O=c1[nH]c(N2CCOCC2)nc2nc(-c3ccccc3)cc(-c3ccc4ccccc4n3)c12 [Compound 7b, 2-morpholino-7-phenyl-5-(quinolin-2-yl) pyrido [2,3-d] pyrimidin-4(3H)-one] | 32.5 ± 1.3 | 43.5 ± 1.5 |
| O=c1c2ccccc2nc2n1c1nc(-c3ccccc3)cc(-c3ccc4ccccc4n3)c1c1nc3ccccc3c(=O)n12 [Compound 16, 8-phenyl-6-(quinolin-2-yl)-11H,18H-pyrido [3′,2':5,6] pyrimido [2,1-b:4,3-b'] diquinazoline-11,18-dione] | 6.2 ± 1.3 | 17.5 ± 1.8 |
| O=c1c2ccccc2[nH]c2nc3nc(-c4ccccc4)cc(-c4ccc5ccccc5n4)c3c(=O)n12 [Compound 9, 2-phenyl-4-(quinolin-2-yl)-5H-pyrido [2′,3':4,5] pyrimido [2,1-b] quinazoline-5,7(12H)-dione] | 8.1 ± 2.1 | 21.2 ± 1.1 |
| O=c1[nH]c(N2CCNCC2)nc2nc(-c3ccccc3)cc(-c3ccc4ccccc4n3)c12 [Compound 7a, 7-phenyl-2-(piperazin-1-yl)-5-(quinolin-2-yl) pyrido [2,3-d] pyrimidin-4(3H)-one] | 31.2 ± 1.8 | 42.1 ± 1.9 |
